# Read-outs that look alike come from different tables or passages of the source.
# Tests used:
# MHV-A59 [1] = type: in vivo, mouse hepatitis virus
# MHV-A59 [2] = test: Therapeutic treatment from 12 hpi in MHV-A59-infected BALB/c mice; type: in vivo, mouse hepatitis virus; settings: 5 dpi; for Serum ALT and AST (liver injury markers): 50 mg/kg intragastric twice daily from 12 hpi, vs vehicle; for MHV replication in the lung (qRT-PCR and plaque assay): 500 mg/kg intragastric twice daily from 12 hpi
# In short: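 BALB/c mice were infected intranasally with 4×10^5 PFU MHV-A59. At 5 dpi, lung and liver were assayed by qRT-PCR and L2-cell plaque assay. Orbital blood was clotted at room temperature and the serum run in ALT/AST kits.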
# MHV-A59 [3] = test: Delayed therapeutic treatment; type: in vivo, mouse hepatitis virus; settings: 5 dpi; for Viral replication in the lung (qRT-PCR): start 24-96 hpi
# In short: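 BALB/c mice under light isoflurane anaesthesia were infected intranasally with 4×10^5 PFU MHV-A59 in 40 μL DMEM. Test compound was started at delayed times post-infection and given every 12 h. At 5 dpi, lung and liver virus was measured by qRT-PCR and by plaque assay on L2 cells, with methyl cellulose overlay and crystal violet staining. Lungs were scored 0–4 for edema, mononuclear and PMN infiltration and hemorrhage; livers were blindly Ishak-scored. Serum ALT/AST measured by kit.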
# MHV = test: Anti-animal coronavirus activity, viral load by qRT-PCR, MHV in L2 cells; type: cell-based, mouse hepatitis virus; settings: Murine coronavirus, 48 h, read-out: EC50 for MHV
# In short: (§1)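 Cells seeded in 48-well plates and grown 24 h to about 90% confluence, then washed three times with serum-free medium. Infected at MOI 0.01 for 1 h at 37 °C, then given medium with test compound dilutions or DMSO. After 48 h at 37 °C, cells and supernatants were harvested for viral load by qRT-PCR. EC50 taken from the dose–response curve; mean ± SEM.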
# MHV-A59 [4] = test: Time-of-addition of ATV006 in MHV-A59-infected cells, viral load; type: cell-based, mouse hepatitis virus; settings: ATV006 administered 48 h after the viral infection; MOI = 0.0001
# HCoV-229E = test: microbe, parasite or virus in culture; type: cell-based; settings: Human coronavirus 229E, Huh-7, read-out: EC50 for HCoV-229E
# [5] = cynomolgus monkeys; cited from earlier work
# PEDV = test: Anti-animal coronavirus activity, viral load by qRT-PCR, PEDV in Vero E6 cells; type: cell-based; settings: Porcine epidemic diarrhea virus, Vero C1008, 48 h, read-out: EC50 for PEDV
# In short: as §1
# HCoV-OC43 = test: Anti-human coronavirus activity, viral RNA by qRT-PCR, HCoV-OC43 in HCT-8 cells; type: cell-based; settings: Betacoronavirus 1, OC43, HCT-8, read-out: EC50 for HCoV-OC43
# MHV-A59 [6] = test: Prophylactic ATV006 in MHV-A59-infected BALB/c mice, liver; type: in vivo, mouse hepatitis virus
# [7] = rats; cited from earlier work
# HCoV-NL63 = type: cell-based; settings: Human coronavirus NL63, LLC-MK2, read-out: EC50 for HCoV-NL63
# TGEV = test: Anti-animal coronavirus activity, viral load by qRT-PCR, TGEV in ST cells; type: cell-based, transmissible gastroenteritis virus; settings: Alphacoronavirus 1, 48 h, read-out: EC50 for TGEV
# In short: as §1
# MHV-A59 [8] = test: Prophylactic ATV006 in intranasally MHV-A59-infected BALB/c mice, lung; type: in vivo, mouse hepatitis virus; settings: 3 dpi
# In short: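 BALB/c mice were inoculated intranasally with 4×10^5 PFU MHV-A59 under mild isoflurane anaesthesia. They received vehicle (n = 6) or test compound at 500, 250, 100 or 50 mg/kg intragastric twice daily as prophylaxis (n = 5). Lungs were taken at 3 dpi for qRT-PCR and for plaque assay on L2 cells (methyl cellulose overlay, crystal violet). Lung sections were zinc formalin-fixed, 4 μm, H&E stained.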
# [9] = […], GS-441524 50 mg/kg oral once daily
# [10] = ATV006 500 mg/kg administered at 24 hpi
# [11] = […], remdesivir 20 mg/kg intraperitoneal once daily
compound,measurement,setting,value
"N#C[C@@]1(c2ccc3c(N)ncnn23)O[C@H](CO)[C@@H](O)[C@H]1O [GS-441524, reference compound]",Body weight compared with ATV006 (50 mg/kg),MHV-A59 [1]; [9],lower than that of mice treated with ATV006
same,Survival,MHV-A59 [1]; [9],prevented MHV-infected mice from dying
same,Serum ALT and AST (liver injury markers),MHV-A59 [2],significantly reduced the liver injury markers ALT and AST
same,MHV replication in the lung (qRT-PCR and plaque assay),MHV-A59 [2],only ATV006 significantly inhibited MHV replication in the lung
same,Virus titers in the liver (plaque assay),"MHV-A59 [2]; GS-441524 at 25, 50 mg/kg twice daily from 12 hpi",below the detection limit of the plaque assay
CC(C)C(=O)OC[C@H]1O[C@@](C#N)(c2ccc3c(N)ncnn23)[C@H](O)[C@@H]1O [ATV006],Survival,"MHV-A59 [1]; […], ATV006 2 mg/kg intragastric once daily",all died by 10 dpi
same,Mortality and weight loss,"MHV-A59 [1]; […], ATV006 5 to 50 mg/kg intragastric once daily",effectively prevented mortality and weight loss
same,Reduction of viral titers in the liver,"MHV-A59 [1]; mouse, in vivo, 2 mg/kg",approximately sixfold
same,Live virus in the liver (plaque assay),"MHV-A59 [1]; mouse, in vivo, 50 mg/kg",no live virus was found in the liver
same,Reduction of viral titers in the liver,"MHV-A59 [1]; mouse, in vivo, 50 mg/kg","1,000,000 fold"
same,MHV replication in the liver (qRT-PCR),"MHV-A59 [3]; ATV006 2 mg/kg, delayed treatment",ineffective
same,Liver pathology (Ishak scoring),"MHV-A59 [3]; ATV006 10 mg/kg administered at 24, 48 and 72 hpi","significantly reduced liver piecemeal necrosis, bridging necrosis, circumscribed hepatic necrosis, and portal inflammation"
same,Serum ALT and AST levels,"MHV-A59 [3]; ATV006 10 mg/kg, delayed treatment",alleviated liver injury
same,Virus titers in the liver (plaque assay),MHV-A59 [3]; ATV006 50 mg/kg administered as late as 96 hpi,reduced virus titers to levels undetectable by plaque assay
same,Viral replication in the lung (qRT-PCR),MHV-A59 [3]; ATV006 250 mg/kg every 12 h,significant inhibition of viral replication only when ATV006 treatment (250 mg/kg) began no later than 24 hpi
same,Bleeding in the lungs (hemorrhage score),MHV-A59 [3]; [10],did not improve significantly
same,"Lung pathology: edema, monocyte and neutrophil infiltration",MHV-A59 [3]; [10],reduced pulmonary edema and monocyte and neutrophil infiltration
same,Viral replication in the lung (qRT-PCR),MHV-A59 [3]; ATV006 500 mg/kg every 12 h,effective when started within 48 hpi
same,Infectious viral particles in the lungs (plaque assay),MHV-A59 [3]; ATV006 500 mg/kg initiated within 48 hpi,No infectious viral particles were detected
same,MHV replication in the liver (qRT-PCR),"MHV-A59 [3]; ATV006 10, 25 and 50 mg/kg administered at 24 or 48 hpi",significantly inhibited MHV replication
same,Serum ALT and AST (liver injury markers),MHV-A59 [2],significantly reduced the liver injury markers ALT and AST
same,MHV replication in the lung (qRT-PCR and plaque assay),MHV-A59 [2],significantly inhibited MHV replication in the lung
same,MHV replication in the liver (qRT-PCR),MHV-A59 [2]; ATV006 2-50 mg/kg intragastric twice daily from 12 hpi,inhibited MHV replication in a dose-dependent manner
same,Virus titers in the liver (plaque assay),"MHV-A59 [2]; ATV006 at 2, 10, 25, 50 mg/kg twice daily from 12 hpi",below the detection limit of the plaque assay
same,EC50,MHV,265 nM
same,Inhibition of MHV-A59 viral load,MHV-A59 [4],no inhibitory effect was observed
same,EC50,HCoV-229E,1120 nM
same,Oral bioavailability,[5],high oral bioavailability
same,EC50,PEDV,1050 nM
same,EC50,HCoV-OC43,2900 nM
same,Inflammatory cell infiltration in the liver (histopathology),MHV-A59 [6]; ATV006 50 mg/kg intragastric twice daily,significant reduction in inflammatory cell infiltration
same,Serum ALT and AST (liver injury markers),"MHV-A59 [6]; ATV006 50 mg/kg intragastric twice daily, 3 dpi, vs control",lower in the ATV006-treated group than in the control group
same,Viral titers in the liver (plaque assay),"MHV-A59 [6]; ATV006-treated group, prophylactic, 3 dpi",below the detection limit
same,Expression of inflammatory cytokines in the liver,"MHV-A59 [6]; ATV006 prophylactic, 3 dpi",significant decrease in the expression of various inflammatory cytokines in the liver
same,Oral bioavailability,[7],high oral bioavailability
same,EC50,HCoV-NL63,800 nM
same,EC50,TGEV,3040 nM
same,Inflammatory cell infiltration in lung (histopathology),MHV-A59 [8]; ATV006 500 mg/kg intragastric twice daily,vehicle-treated mice had more inflammatory cell infiltration compared to mice treated with ATV006
same,MHV infectious particles in the lung (plaque assay),MHV-A59 [8]; ATV006 50-500 mg/kg intragastric twice daily,dose-dependent decrease in the number of MHV infectious particles
same,"Inflammatory cytokines and chemokines in the lung (Ifnβ, Cxcl10, Il6, Il1β, Ifnγ)",MHV-A59 [8]; ATV006 prophylactic,significantly reduced the production of inflammatory cytokines and chemokines in the lung
"CCC(CC)COC(=O)[C@H](C)N[P@](=O)(OC[C@H]1O[C@@](C#N)(c2ccc3c(N)ncnn23)[C@H](O)[C@@H]1O)Oc1ccccc1 [remdesivir, reference compound]",Body weight compared with ATV006 (50 mg/kg),MHV-A59 [1]; [11],lower than that of mice treated with ATV006
same,Survival,MHV-A59 [1]; [11],prevented MHV-infected mice from dying

# Reference: PMC12144996 (Acta Pharmaceutica Sinica. B, 2025)
